# Active and inactive are the calls of the source. The calls are words filed in the database; no cut-off is given here.
# What was measured:
# [1] = target: T1, Casein kinase I isoform alpha/delta (Homo sapiens) (UniProt P48730+P48729); assay: Inhibition of CK1alpha/CK1delta in human U2OS cells co-expressing Bmal1-dLuc assessed as modulation circadian clock by measuring drug level causing 1 hr circadian period lengthening measured every 100 mins by luminescence assay; assay type: cell-based
# Summary of the method: (§1)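 Bmal1-dLuc U2OS cells seeded at 2000 per well and grown 2 days in DMEM/10% FBS. Explant medium with 1 mM luciferin, 10 mM HEPES and 2% B27 (pH 7.2) added, with compounds at 8 μM to 1 nM (3-fold dilutions, final 0.7% DMSO). Luminescence read every 100 min. Period obtained by curve fitting, excluding the first 20 h. Value is the concentration giving the stated lengthening; mean of at least two independent determinations.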
# [2] = target: T1, Casein kinase I isoform alpha/delta (Homo sapiens); assay: Inhibition of CK1alpha/CK1delta in human U2OS cells co-expressing Bmal1-dLuc assessed as modulation circadian clock by measuring drug level causing 5 hrs circadian period lengthening measured every 100 mins by luminescence assay; assay type: cell-based; summary of the method: as §1
# Mus musculus [3] = assay: Modulation of circadian rhythms in C57BL/6J mouse assessed as lengthening of time period of circadian behavior at 1 mM administered via infusion using osmotic pump by passive infrared sensor analysis; assay type: functional
# Summary of the method: (§2)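 Male C57BL/6J mice, 8 weeks old, entrained to 12 h light:12 h dark and then released into constant darkness. Drug infused continuously into the lateral ventricle by osmotic mini-pump via a stereotaxic cannula (0.2 mm anterior, 1.4 mm lateral, 2.2 mm deep). Artificial cerebrospinal fluid infusion served as control, with buffer infusion afterwards. Movement recorded each minute by passive infrared sensor to derive period.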
# CDK7/Cyclin H/MNAT1 = CDK7/Cyclin H/MNAT1 (Homo sapiens, UniProt P50613); assay: Inhibition of recombinant full length C-terminal human His-tagged CDK7/cyclin H/N-terminal MAT1 expressed in baculovirus expression system using Cdk7/9 peptide as substrate after 3 hrs by kinase-glo luminescent assay relative to control
# CDK7/Cyclin H/MNAT1, sequence (P51946 whole entry): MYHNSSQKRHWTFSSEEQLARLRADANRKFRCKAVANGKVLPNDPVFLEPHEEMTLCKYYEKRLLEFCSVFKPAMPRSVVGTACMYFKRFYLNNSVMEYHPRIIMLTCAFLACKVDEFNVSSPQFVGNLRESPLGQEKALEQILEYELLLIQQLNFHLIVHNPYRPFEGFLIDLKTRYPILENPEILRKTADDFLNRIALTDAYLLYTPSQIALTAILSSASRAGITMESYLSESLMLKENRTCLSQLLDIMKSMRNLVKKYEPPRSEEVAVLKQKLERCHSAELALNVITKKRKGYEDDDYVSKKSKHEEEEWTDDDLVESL
# CDK7/Cyclin H/MNAT1, sequence (P50613 whole entry): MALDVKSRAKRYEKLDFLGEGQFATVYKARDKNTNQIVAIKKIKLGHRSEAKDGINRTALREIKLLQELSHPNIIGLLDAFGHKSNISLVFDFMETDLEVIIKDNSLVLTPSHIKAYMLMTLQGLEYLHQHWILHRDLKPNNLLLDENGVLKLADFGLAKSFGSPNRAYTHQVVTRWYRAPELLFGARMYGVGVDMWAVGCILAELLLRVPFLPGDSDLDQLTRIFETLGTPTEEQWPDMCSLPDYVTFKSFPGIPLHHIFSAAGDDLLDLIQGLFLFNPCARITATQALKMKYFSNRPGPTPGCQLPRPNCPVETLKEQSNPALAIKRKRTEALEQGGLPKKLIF
# CDK7/Cyclin H/MNAT1, sequence (P51948 whole entry, further chain): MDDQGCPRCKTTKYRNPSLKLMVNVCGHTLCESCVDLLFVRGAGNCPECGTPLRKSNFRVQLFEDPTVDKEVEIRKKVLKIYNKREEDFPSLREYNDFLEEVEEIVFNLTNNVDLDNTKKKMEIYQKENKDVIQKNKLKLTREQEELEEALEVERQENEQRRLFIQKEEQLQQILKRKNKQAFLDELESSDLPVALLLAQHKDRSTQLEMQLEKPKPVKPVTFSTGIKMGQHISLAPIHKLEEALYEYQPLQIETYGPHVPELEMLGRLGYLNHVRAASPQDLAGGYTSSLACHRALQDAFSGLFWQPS
# Summary of the method: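 CDK7 used at 5 ng/μL with 100 μM Cdk7/9 peptide substrate in CKI buffer (40 mM Tris, 10 mM MgCl2, 0.5 mM DTT, 0.1 mg/mL BSA, pH 7.5). ATP start at final 5 μM, 30 °C for 3 h, Kinase-Glo luminescence read-out.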
# [4] = target: T2, Casein kinase I isoform delta (Homo sapiens, UniProt P48730); assay: Inhibition of recombinant N-terminal human GST-tagged CK1delta (1 to 294 residues) expressed in Escherichia coli at 5 uM using RKKKAEpSVASLTSQCSYSS peptide as substrate after 3 hrs by kinase-glo luminescent assay relative to control
# Target sequence in this assay (P48730 whole entry, looked up, the tested form may be a part, canonical isoform): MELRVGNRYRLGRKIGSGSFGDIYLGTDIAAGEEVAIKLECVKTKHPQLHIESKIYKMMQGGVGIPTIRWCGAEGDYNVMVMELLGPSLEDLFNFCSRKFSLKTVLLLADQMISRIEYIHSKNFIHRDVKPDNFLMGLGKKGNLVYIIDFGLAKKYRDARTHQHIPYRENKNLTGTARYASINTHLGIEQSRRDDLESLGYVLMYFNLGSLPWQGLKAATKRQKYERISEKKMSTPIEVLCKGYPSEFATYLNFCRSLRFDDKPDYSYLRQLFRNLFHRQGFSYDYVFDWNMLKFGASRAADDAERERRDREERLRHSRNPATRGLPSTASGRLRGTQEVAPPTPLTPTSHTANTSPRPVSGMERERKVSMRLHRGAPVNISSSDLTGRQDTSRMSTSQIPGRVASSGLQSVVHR
# Mus musculus [5] = assay: Modulation of circadian rhythms in C57BL/6J mouse assessed as lengthening of time period of circadian behavior at 15 mM administered via infusion using osmotic pump by passive infrared sensor analysis; assay type: functional; summary of the method: as §2
# [6] = target: T3, Casein kinase I isoform alpha (Homo sapiens, UniProt P48729); assay: Inhibition of recombinant full length human GST-tagged CK1apha expressed in baculovirus at 5 uM using peptide as substrate after 3 hrs by kinase-glo luminescent assay
# Target sequence in this assay (P48729 2-337 limits assumed): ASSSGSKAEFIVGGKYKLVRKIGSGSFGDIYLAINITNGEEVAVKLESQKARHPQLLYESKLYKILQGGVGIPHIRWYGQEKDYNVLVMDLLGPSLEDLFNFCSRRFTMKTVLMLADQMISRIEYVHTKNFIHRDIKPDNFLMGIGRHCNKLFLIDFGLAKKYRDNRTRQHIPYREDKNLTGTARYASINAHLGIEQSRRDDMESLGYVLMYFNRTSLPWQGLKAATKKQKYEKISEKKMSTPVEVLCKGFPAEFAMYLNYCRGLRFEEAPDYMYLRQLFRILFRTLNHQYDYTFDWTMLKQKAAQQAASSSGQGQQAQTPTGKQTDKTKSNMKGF
# [7] = target: T4, Cyclin-dependent kinase 2 (Homo sapiens, UniProt P24941); assay: Inhibition of CDK2 (unknown origin) at 5 uM after 3 hrs by kinase-glo luminescent assay relative to control
# [8] = target: T3, Casein kinase I isoform alpha; assay: Inhibition of recombinant full length human GST-tagged CK1apha expressed in baculovirus using peptide as substrate after 3 hrs by kinase-glo luminescent assay
# Summary of the method: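 Reaction held 1 ng/μL CKIα and 50 μM CKI peptide substrate in CKI buffer (40 mM Tris, 10 mM MgCl2, 0.5 mM DTT, 0.1 mg/mL BSA, pH 7.5). Final 5% DMSO from compound. Started with ATP (final 5 μM). Ran 3 h at 30 °C, then Kinase-Glo reagent added and luminescence recorded.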
# Target sequence in this assay (P48729 whole entry, canonical isoform): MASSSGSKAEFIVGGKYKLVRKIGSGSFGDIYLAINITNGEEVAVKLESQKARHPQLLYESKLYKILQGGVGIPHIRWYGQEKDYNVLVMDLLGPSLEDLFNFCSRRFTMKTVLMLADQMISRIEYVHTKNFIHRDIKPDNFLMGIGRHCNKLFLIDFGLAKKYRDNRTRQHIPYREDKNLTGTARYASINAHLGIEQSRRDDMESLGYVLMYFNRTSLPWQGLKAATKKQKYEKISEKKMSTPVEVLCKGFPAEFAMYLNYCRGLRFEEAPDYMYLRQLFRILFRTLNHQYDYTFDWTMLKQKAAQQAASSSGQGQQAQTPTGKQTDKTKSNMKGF
# Mus musculus [9] = assay: Modulation of circadian rhythms in C57BL/6J mouse assessed as lengthening of time period of circadian behavior at 3 mM administered via infusion using osmotic pump by passive infrared sensor analysis; assay type: functional; summary of the method: as §2
# [10] = target: T5, Mitogen-activated protein kinase 1 (Homo sapiens, UniProt P28482); assay: Inhibition of N-terminal GST-tagged recombinant full-length human MAPK1 expressed in Escherichia coli at 5 uM using MBP as substrate after 3 hrs by kinase-glo luminescent assay relative to control
# T5 sequence (P28482 whole entry): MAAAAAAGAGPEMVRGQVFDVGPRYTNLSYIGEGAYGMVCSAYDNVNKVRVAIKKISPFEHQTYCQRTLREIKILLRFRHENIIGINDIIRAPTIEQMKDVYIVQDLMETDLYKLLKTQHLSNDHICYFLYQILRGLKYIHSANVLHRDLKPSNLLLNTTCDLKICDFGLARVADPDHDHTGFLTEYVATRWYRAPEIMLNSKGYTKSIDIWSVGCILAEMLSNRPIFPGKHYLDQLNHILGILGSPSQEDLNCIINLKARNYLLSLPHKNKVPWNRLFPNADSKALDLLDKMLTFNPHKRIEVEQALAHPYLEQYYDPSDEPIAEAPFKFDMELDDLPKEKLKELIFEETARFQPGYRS
# [11] = target: CDK7/Cyclin H/MNAT1 (Homo sapiens) (UniProt P51946+P50613+P51948); assay: Inhibition of recombinant full length C-terminal human His-tagged CDK7/cyclin H/N-terminal MAT1 expressed in baculovirus expression system at 5 uM using Cdk7/9 peptide as substrate after 3 hrs by kinase-glo luminescent assay relative to control
# [12] = target: T5, Mitogen-activated protein kinase 1; assay: Inhibition of N-terminal GST-tagged recombinant full-length human MAPK1 expressed in Escherichia coli using MBP1 as substrate after 3 hrs by kinase-glo luminescent assay relative to control
# Summary of the method: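 MAPK1 assayed as ERK2 at 1.5 ng/μL with 0.8 μg/μL MBP. ERK buffer: 50 mM Tris, 10 mM MgCl2, 0.5 mM DTT, 1 mM EGTA, pH 7.5. Compound at final 5% DMSO, then ATP (final 5 μM). Incubated 3 h at 30 °C; Kinase-Glo luminescence.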
# [13] = target: T2, Casein kinase I isoform delta; assay: Inhibition of recombinant N-terminal human GST-tagged CK1delta (1 to 294 residues) expressed in Escherichia coli using RKKKAEpSVASLTSQCSYSS peptide as substrate after 3 hrs by kinase-glo luminescent assay relative to control
# Summary of the method: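 CKI buffer: 40 mM Tris, 10 mM MgCl2, 0.5 mM DTT, 0.1 mg/mL BSA, pH 7.5. Compound added first (final 5% DMSO), then ATP to a final 5 μM. Incubated 30 °C for 3 h; remaining ATP read by Kinase-Glo luminescence.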
# Target sequence in this assay (P48730 whole entry, the tested form may be a part, canonical isoform): as the sequence (P48730 whole entry, looked up, the tested form may be a part, canonical isoform) above
# [14] = target: T4, Cyclin-dependent kinase 2; assay: Inhibition of CDK2 (unknown origin) after 3 hrs by kinase-glo luminescent assay relative to control
# Mus musculus [15] = assay: Modulation of circadian rhythms in C57BL/6J mouse assessed as lengthening of time period of circadian behavior at 5 mM administered via infusion using osmotic pump by passive infrared sensor analysis; assay type: functional; summary of the method: as §2
# [16] = target: Casein kinase I isoform epsilon (Homo sapiens) (UniProt P49674); assay: Inhibition of CK1epsilon (unknown origin) at 5 uM relative to control
# [17] = target: T3, Casein kinase I isoform alpha; assay: Inhibition of CK1apha (unknown origin) at 5 uM relative to control
# Target sequence in this assay (P48729 2-337 limits assumed): as the sequence (P48729 2-337 limits assumed) above
# [18] = target: T2, Casein kinase I isoform delta; assay: Inhibition of CK1delta (unknown origin) at 5 uM relative to control
# Target sequence in this assay (P48730 whole entry, looked up, the tested form may be a part, canonical isoform): as the sequence (P48730 whole entry, looked up, the tested form may be a part, canonical isoform) above
# [19] = target: SRSF protein kinase 2 (Homo sapiens) (UniProt P78362); assay: Inhibition of SRPK2 (unknown origin) at 5 uM relative to control
# SRSF protein kinase 2 (Homo sapiens), sequence (P78362 whole entry, looked up): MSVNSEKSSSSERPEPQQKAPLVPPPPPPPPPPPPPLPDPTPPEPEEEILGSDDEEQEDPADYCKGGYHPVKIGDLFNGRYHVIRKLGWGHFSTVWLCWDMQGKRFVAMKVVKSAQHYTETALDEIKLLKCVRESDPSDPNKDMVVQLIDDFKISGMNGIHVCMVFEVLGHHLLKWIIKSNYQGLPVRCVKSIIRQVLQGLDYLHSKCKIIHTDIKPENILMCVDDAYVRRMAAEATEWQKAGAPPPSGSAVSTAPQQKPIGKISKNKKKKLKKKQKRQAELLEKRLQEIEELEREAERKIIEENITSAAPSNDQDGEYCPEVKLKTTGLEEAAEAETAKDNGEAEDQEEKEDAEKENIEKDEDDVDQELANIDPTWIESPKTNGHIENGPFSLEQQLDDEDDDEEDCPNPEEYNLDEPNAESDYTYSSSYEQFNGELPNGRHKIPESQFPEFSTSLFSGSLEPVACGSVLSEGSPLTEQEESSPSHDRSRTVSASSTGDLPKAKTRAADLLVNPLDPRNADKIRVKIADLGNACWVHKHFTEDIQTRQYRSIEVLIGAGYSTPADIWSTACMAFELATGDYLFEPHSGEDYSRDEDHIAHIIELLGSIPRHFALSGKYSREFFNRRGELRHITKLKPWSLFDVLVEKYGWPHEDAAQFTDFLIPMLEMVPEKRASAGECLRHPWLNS
# [20] = target: Cyclin-dependent kinase 6 (Homo sapiens) (UniProt Q00534); assay: Inhibition of CDK6 (unknown origin) at 5 uM relative to control
# [21] = target: T6, Casein kinase I isoform alpha-like (Homo sapiens) (UniProt Q8N752); assay: Inhibition of CK1alpha-like protein (unknown origin) at 5 uM relative to control
# T6 sequence (whole entry): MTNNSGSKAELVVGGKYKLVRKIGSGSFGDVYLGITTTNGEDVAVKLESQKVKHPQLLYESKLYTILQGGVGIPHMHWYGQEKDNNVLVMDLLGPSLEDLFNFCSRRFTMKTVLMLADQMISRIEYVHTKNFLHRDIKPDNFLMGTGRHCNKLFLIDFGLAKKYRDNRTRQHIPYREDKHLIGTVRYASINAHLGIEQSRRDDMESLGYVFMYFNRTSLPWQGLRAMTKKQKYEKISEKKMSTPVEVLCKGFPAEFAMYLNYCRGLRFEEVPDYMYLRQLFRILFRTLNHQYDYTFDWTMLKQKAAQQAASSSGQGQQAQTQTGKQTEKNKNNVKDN
# [22] = target: Cyclin-dependent kinase 7 (Homo sapiens) (UniProt P50613); assay: Inhibition of CDK7 (unknown origin) at 5 uM relative to control
# Cyclin-dependent kinase 7 (Homo sapiens), sequence (P50613 whole entry, the tested form may be a part): as the sequence (P50613 whole entry) above
# Mus musculus [23] = assay: Reversible modulation of circadian rhythms in C57BL/6J mouse assessed as lengthening of time period of circadian behavior at 5 mM administered via infusion using osmotic pump followed buffer infusion by passive infrared sensor analysis; assay type: functional, organism-based; summary of the method: as §2
# [24] = target: SRSF protein kinase 1 (Homo sapiens) (UniProt Q96SB4); assay: Inhibition of SRPK1 (unknown origin) at 5 uM relative to control
# [25] = target: Dual specificity protein kinase CLK2 (Homo sapiens) (UniProt P49760); assay: Inhibition of CLK2 (unknown origin) at 5 uM relative to control
# T1 sequence (P48729 whole entry, looked up, canonical isoform): as the sequence (P48729 whole entry, canonical isoform) above
# T1 sequence (P48730 whole entry, looked up, canonical isoform): as the sequence (P48730 whole entry, looked up, the tested form may be a part, canonical isoform) above
Compound,EC [1],EC [2],further results
CC(C)Oc1nc(NCc2cccc(C(F)(F)F)c2)c2ncn(C(C)C)c2n1,0.39 µM,2.75 µM,–
CC[C@H](CO)Nc1nc(NCc2cccc(C(F)(F)F)c2)c2ncn(C(C)C)c2n1,0.38 µM,3.76 µM,–
CC(C)n1cnc2c(NCc3cccc(C(F)(F)F)c3)nc(N3CCC(O)CC3)nc21,1.98 µM,10.4 µM,–
CC(C)n1cnc2c(NCc3cccc(C(F)(F)F)c3)nc(NC3CC3)nc21,1.62 µM,3.04 µM,–
CC(C1CC1)n1cnc2c(OCc3cccc(C(F)(F)F)c3)nc(NCCN(C)C)nc21 (centres undefined),inactive,inactive,–
CC(C)n1cnc2c(NCc3cccc(C(F)(F)F)c3)nc(NCc3ccccc3)nc21,inactive,inactive,–
COc1nc(NCc2cccc(C(F)(F)F)c2)c2ncn(C(C)C)c2n1,0.32 µM,2.39 µM,–
CC(C)n1cnc2c(NCc3cccc(C(F)(F)F)c3)nc(N3CCCN(C)CC3)nc21,0.68 µM,5.8 µM,–
CC(C)n1cnc2c(NCc3cccc(C(F)(F)F)c3)nc(NCCN3CCOCC3)nc21,1.65 µM,9.33 µM,–
COCC1CCCN1c1nc(NCc2cccc(C(F)(F)F)c2)c2ncn(C(C)C)c2n1 (centres undefined),inactive,inactive,–
CC[C@H](CO)Nc1nc(NCc2ccccc2)c2ncn(C(C)C)c2n1,0.96 µM,9 µM,–
CC(C)n1cnc2c(NCc3cccc(C(F)(F)F)c3)nc(N3CCN(C)CC3)nc21,0.9 µM,3.66 µM,–
CCCCOc1nc(NCc2cccc(C(F)(F)F)c2)c2ncn(C(C)C)c2n1,6.39 µM,23.4 µM,–
CC(C1CC1)n1cnc2c(NCc3cccc(C(F)(F)F)c3)ncnc21 (centres undefined),0.09 µM,0.9 µM,–
CC(C)n1cnc2c(NCc3cccc(C(F)(F)F)c3)nc(NCCN(C)C)nc21,0.09 µM,0.9 µM,–
CC(C)n1cnc2c(NCc3cccc(C(F)(F)F)c3)ncnc21,0.39 µM,3.4 µM,Time (Mus musculus [3]): 0.05 h; IC50 (CDK7/Cyclin H/MNAT1): 32 µM; inhibition [4]: > 30%; Time (Mus musculus [5]): 0.15 h; inhibition [6]: > 30%; inhibition [7]: > 30%; IC50 [8]: 12 µM; Time (Mus musculus [9]): 0.1 h; inhibition [10]: > 30%; inhibition [11]: > 30%; IC50 [12]: 59 µM; IC50 [13]: 12 µM; IC50 [14]: 13 µM; Time (Mus musculus [15]): 0.1 h
CC(C)n1cnc2c(NCc3cccc(C(F)(F)F)c3)nc(NCCN)nc21,0.58 µM,5.23 µM,–
CC(=O)N1CCN(c2nc(NCc3cccc(C(F)(F)F)c3)c3ncn(C(C)C)c3n2)CC1,1.03 µM,5.7 µM,–
CC(C1CC1)n1cnc2c(N(C)Cc3cccc(C(F)(F)F)c3)nc(NCCN(C)C)nc21 (centres undefined),inactive,inactive,–
CC(C1CC1)n1cnc2c(NCc3cccc(C(F)(F)F)c3)nc(NCCN(C)C)nc21 (centres undefined),0.022 µM,0.32 µM,IC50 (CDK7/Cyclin H/MNAT1): 2.4 µM; inhibition [4]: Active; Time (Mus musculus [5]): 0.15 h; inhibition [16]: > 50%; inhibition [17]: > 50%; inhibition [6]: Active; inhibition [18]: > 50%; inhibition [19]: Active; inhibition [20]: > 50%; IC50 [8]: 1.8 µM; inhibition [21]: > 50%; inhibition [22]: > 50%; Activity (Mus musculus [23]): Active; inhibition [24]: Active; inhibition [11]: Active; IC50 [12]: 850 µM; IC50 [13]: 3.6 µM; IC50 [14]: 37 µM; Time (Mus musculus [15]): 0.15 h; inhibition [25]: Active

# Reference: ChEMBL document CHEMBL4422662, “Chemical Control of Mammalian Circadian Behavior through Dual Inhibition of Casein Kinase Iα and δ” (J Med Chem, 2019)
